From ChEMBL document CHEMBL2093137, “WHO-TDR NTD Screening”
≈ marks a conversion by molar mass, not a printed value.

Assays:
Brugia malayi [1] = experiment: (§1) WHO-TDR: Lymphatic Filariasis; type: functional, organism-based;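 for % Inhibition: tested at 10 µM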
Summary of the method: (§2)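 A diverse library of 10,000 compounds from Life Chemicals was screened against Brugia malayi microfilariae in a whole-organism assay. The library had been filtered for drug-likeness and reactive groups. Activity is given as percent inhibition and as IC50.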

Onchocerca lienalis = experiment: WHO-TDR: Onchocerciasis; type: functional; set-up: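 at 12.5 µM on microfilariae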
Summary of the method: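 A diverse library of 10,000 compounds from Life Chemicals, filtered for drug-likeness and reactive groups, was screened against whole microfilariae of Onchocerca ochengi or Onchocerca lienalis. These animal pathogens served as stand-ins for the human parasite. Activity is given as percent inhibition and as IC50.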

Brugia malayi [2] = experiment: as §1; type: functional; set-up: concentration or dose not given beside the values; summary of the method: as §2
[3] = system: Trypanosoma brucei brucei; experiment: WHO-TDR: Human African Trypanosomiasis (HAT); type: functional, organism-based; conditions: Squib-427
Summary of the method: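 Values are IC50 figures for antiparasitic potency. They come from a whole-organism screen of 10,000 diverse Life Chemicals compounds against bloodstream-form Trypanosoma brucei (Squib 427 strain).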

Brugia malayi [4] = experiment: as §1; type: functional; set-up: concentration or dose not given beside the values; summary of the method: as §2; remark: listed apart in the source
[5] = WHO-TDR: Cytotoxicity; type: toxicity, cell-based; conditions: human, MRC5 cells
Trypanosoma cruzi = experiment: WHO-TDR: Chagas disease; type: functional, organism-based, Homo sapiens; conditions: MRC5
Summary of the method: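 Intracellular amastigotes of the Trypanosoma cruzi Tulahuen CL2 beta-galactosidase strain, grown in MRC-5SV2 human lung fibroblast host cells, were tested in a whole-organism screen. The compounds came from a 10,000-member diverse Life Chemicals library that had been filtered for drug-likeness and reactive groups. Previously published standard procedures were followed, with a reference drug as positive control, and potency is reported as IC50.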

Plasmodium falciparum K1 = experiment: WHO-TDR: Malaria; type: functional, organism-based, Homo sapiens; conditions: Erythrocyte
Summary of the method: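 Values are IC50 figures for antiplasmodial potency. They come from a whole-organism screen of 10,000 diverse Life Chemicals compounds against Plasmodium falciparum K1 growing inside human red blood cells, run by previously published standard procedures.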

Schistosoma mansoni [6] = experiment: (§3) WHO-TDR: Schistosomiasis; type: functional; set-up: concentration or dose not given beside the values
Summary of the method: (§4)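 A diverse library of 10,000 compounds from Life Chemicals, filtered for drug-likeness and reactive groups, was screened against whole larval and/or adult Schistosoma mansoni worms of the Puerto Rican strain. Previously published standard procedures were followed, with a reference drug as positive control. Activity is given as percent inhibition and as IC50.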

Leishmania infantum = experiment: WHO-TDR: Leishmaniasis; type: functional, organism-based, Mus musculus; conditions: Macrophage
Summary of the method: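 Values are IC50 figures for antiparasitic potency. They come from a whole-organism screen of a 10,000-compound diverse Life Chemicals library against Leishmania infantum MHOM/MA(BE)/67 amastigotes inside murine peritoneal macrophage host cells.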

Schistosoma mansoni [7] = experiment: as §3; type: functional, organism-based; summary of the method: as §4

O=C(CCS(=O)(=O)c1ccccc1)N(CCCN1CCOCC1)c1nc2ccccc2s1
IC50 (Brugia malayi [1]): 6.05 µM
% Inhibition (Onchocerca lienalis): 9.31%
% Inhibition (Brugia malayi [2]): 100%
IC50 [3]: 4.9 µg/mL (≈ 10.3 µM)
% Inhibition (Brugia malayi [4]): 60%
IC50 [5]: 2.88 µg/mL (≈ 6.09 µM)
IC50 (Trypanosoma cruzi): 8.52 µg/mL (≈ 18 µM)
IC50 (Plasmodium falciparum K1): > 15.3 µg/mL
% Inhibition (Schistosoma mansoni [6]): 0%
IC50 (Leishmania infantum): 5.81 µg/mL (≈ 12.3 µM)

CCOC(=O)c1ccc(NC(=O)CSc2c(C)[nH]c3ccccc23)cc1
IC50 (Brugia malayi [1]): 6.05 µM
% Inhibition (Onchocerca lienalis): 46.7%
% Inhibition (Brugia malayi [2]): 100%
IC50 [3]: 3.67 µg/mL (≈ 9.95 µM)
% Inhibition (Brugia malayi [4]): 0%
IC50 [5]: > 11.1 µg/mL
IC50 (Trypanosoma cruzi): 3.49 µg/mL (≈ 9.49 µM)
IC50 (Plasmodium falciparum K1): > 11.1 µg/mL
% Inhibition (Schistosoma mansoni [6]): 0%
IC50 (Leishmania infantum): > 11.1 µg/mL

CCOC(=O)c1c(NC(=O)CSc2nc3c([nH]c4ccccc43)c(=O)n2-c2ccccc2)sc2c1CCC2
IC50 (Brugia malayi [1]): 4.37 µM
% Inhibition (Onchocerca lienalis): 0%
% Inhibition (Brugia malayi [2]): 100%
IC50 [3]: > 17.4 µg/mL
% Inhibition (Brugia malayi [4]): 25%
IC50 [5]: > 16.3 µg/mL
IC50 (Trypanosoma cruzi): > 16.3 µg/mL
IC50 (Plasmodium falciparum K1): > 16.3 µg/mL
% Inhibition (Schistosoma mansoni [6]): 0%
IC50 (Leishmania infantum): 5.29 µg/mL (≈ 9.71 µM)

Cc1[nH]c2ccccc2c1SCCNC(=O)c1c(-c2ccccc2Cl)noc1C
IC50 (Brugia malayi [1]): 4.49 µM
% Inhibition (Onchocerca lienalis): 20%
% Inhibition (Brugia malayi [2]): 100%
IC50 [3]: > 13.6 µg/mL
% Inhibition (Brugia malayi [4]): 25%
IC50 [5]: > 12.8 µg/mL
IC50 (Trypanosoma cruzi): > 12.8 µg/mL
IC50 (Plasmodium falciparum K1): > 12.8 µg/mL
% Inhibition (Schistosoma mansoni [6]): 0%
IC50 (Leishmania infantum): > 12.8 µg/mL

COc1ccccc1C(=O)NCCSc1c(-c2ccccc2)[nH]c2ccccc12
IC50 (Brugia malayi [1]): 4.61 µM
% Inhibition (Onchocerca lienalis): 0%
% Inhibition (Brugia malayi [2]): 100%
IC50 [3]: 4.03 µg/mL (≈ 10 µM)
% Inhibition (Brugia malayi [4]): 25%
IC50 [5]: > 12.1 µg/mL
IC50 (Trypanosoma cruzi): 2.91 µg/mL (≈ 7.24 µM)
IC50 (Plasmodium falciparum K1): 5.19 µg/mL (≈ 12.9 µM)
% Inhibition (Schistosoma mansoni [6]): 0%
IC50 (Leishmania infantum): > 12.1 µg/mL

CCCCc1ccc(NC(=O)CSc2nccn2-c2ccccc2)cc1
IC50 (Brugia malayi [1]): 4.31 µM
% Inhibition (Onchocerca lienalis): 0%
% Inhibition (Brugia malayi [2]): 100%
IC50 [3]: > 11.7 µg/mL
% Inhibition (Brugia malayi [4]): 25%
IC50 [5]: > 11 µg/mL
IC50 (Trypanosoma cruzi): 3.22 µg/mL (≈ 8.81 µM)
IC50 (Plasmodium falciparum K1): > 11 µg/mL
% Inhibition (Schistosoma mansoni [6]): 0%
IC50 (Leishmania infantum): > 11 µg/mL

COc1ccc(Cl)cc1NC(=O)CSc1nccn1-c1cccc(C)c1C
IC50 (Brugia malayi [1]): 3.94 µM
% Inhibition (Onchocerca lienalis): 46.67%
% Inhibition (Brugia malayi [2]): 100%
IC50 [3]: > 12.9 µg/mL
% Inhibition (Brugia malayi [4]): 25%
IC50 [5]: > 12.1 µg/mL
IC50 (Trypanosoma cruzi): 2.76 µg/mL (≈ 6.86 µM)
IC50 (Plasmodium falciparum K1): > 12.1 µg/mL
% Inhibition (Schistosoma mansoni [6]): 0%
IC50 (Leishmania infantum): > 12.1 µg/mL

O=C(Nc1nc2c(s1)CSc1ccccc1-2)C1CCCN1S(=O)(=O)c1cccs1 (centres undefined)
IC50 (Brugia malayi [1]): 5.19 µM
% Inhibition (Onchocerca lienalis): 93%
% Inhibition (Brugia malayi [2]): 100%
IC50 [3]: 0.45 µg/mL (≈ 0.971 µM)
% Inhibition (Brugia malayi [4]): 0%
IC50 [5]: 1.88 µg/mL (≈ 4.06 µM)
IC50 (Trypanosoma cruzi): 0.5 µg/mL (≈ 1.08 µM)
IC50 (Plasmodium falciparum K1): 3.71 µg/mL (≈ 8 µM)
% Inhibition (Schistosoma mansoni [6]): 100%
IC50 (Leishmania infantum): 4.5 µg/mL (≈ 9.71 µM)

CN(Cc1ccco1)S(=O)(=O)c1ccc(C(=O)Nc2nc3c(s2)CSc2ccccc2-3)cc1
IC50 (Brugia malayi [1]): 3.97 µM
% Inhibition (Onchocerca lienalis): 0%
% Inhibition (Brugia malayi [2]): 100%
IC50 [3]: 2.24 µg/mL (≈ 4.49 µM)
% Inhibition (Brugia malayi [4]): 40%
IC50 [5]: > 14.9 µg/mL
IC50 (Trypanosoma cruzi): 3.86 µg/mL (≈ 7.76 µM)
IC50 (Plasmodium falciparum K1): > 14.9 µg/mL
% Inhibition (Schistosoma mansoni [6]): 91.7%
IC50 (Leishmania infantum): > 14.9 µg/mL

O=C(CCCSc1ccc(F)cc1)N1CCN(c2nc3ccc(Cl)cc3s2)CC1
IC50 (Brugia malayi [1]): 3.54 µM
% Inhibition (Onchocerca lienalis): 12.34%
% Inhibition (Brugia malayi [2]): 100%
IC50 [3]: > 13.5 µg/mL
% Inhibition (Brugia malayi [4]): 40%
IC50 [5]: > 13.5 µg/mL
IC50 (Trypanosoma cruzi): > 13.5 µg/mL
IC50 (Plasmodium falciparum K1): > 13.5 µg/mL
% Inhibition (Schistosoma mansoni [6]): 0%
IC50 (Leishmania infantum): 4.37 µg/mL (≈ 9.71 µM)

O=C(Nc1cc2ccccc2cc1NC(=O)c1ccc2c(c1)OCCO2)c1ccc2c(c1)OCCO2
IC50 (Schistosoma mansoni [7]): 8.8 µM
% Inhibition (Onchocerca lienalis): 13.3%
IC50 [3]: > 14.5 µg/mL
IC50 [5]: > 14.5 µg/mL
IC50 (Trypanosoma cruzi): > 14.5 µg/mL
IC50 (Plasmodium falciparum K1): > 14.5 µg/mL
% Inhibition (Schistosoma mansoni [6]): 100%
IC50 (Leishmania infantum): > 14.5 µg/mL

CCOC(=O)c1c(NC(=O)C(C)Sc2nnc(NC(C)=O)s2)sc2c1CCCC2 (centres undefined)
IC50 (Schistosoma mansoni [7]): 9.8 µM
% Inhibition (Onchocerca lienalis): 0%
IC50 [3]: > 13.6 µg/mL
IC50 [5]: > 13.6 µg/mL
IC50 (Trypanosoma cruzi): > 13.6 µg/mL
IC50 (Plasmodium falciparum K1): > 13.6 µg/mL
% Inhibition (Schistosoma mansoni [6]): 100%
IC50 (Leishmania infantum): > 13.6 µg/mL

CN(CC1CCCO1)S(=O)(=O)c1ccc(C(=O)Nc2cccc(-c3nc4ccccc4o3)c2)cc1 (centres undefined)
IC50 (Schistosoma mansoni [7]): 7.4 µM
% Inhibition (Onchocerca lienalis): 13.3%
IC50 [3]: 4.38 µg/mL (≈ 8.92 µM)
IC50 [5]: > 8.86 µg/mL
IC50 (Trypanosoma cruzi): > 8.86 µg/mL
IC50 (Plasmodium falciparum K1): > 8.86 µg/mL
% Inhibition (Schistosoma mansoni [6]): 100%
IC50 (Leishmania infantum): 4.66 µg/mL (≈ 9.49 µM)
